KCNQ1 act = potentiators or activators of human KCNQ1 potassium channel. actives 0.35% (n = 310,000). B-score at 10 µM. CHO-K1 KCNQ1, thallium flux FluxOR fluorescence; active compounds read high;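 active = fluorescence ratio B-score, a plate-corrected score, at least three library SD, with initial intensity B-score within 5 SD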
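System: CHO-K1 cells stably expressing KCNQ1 / Medium: assay buffer for compound exposure, DMSO matched across wells / Reagent: thallium- and potassium-containing depolarizing buffer / Compound: one concentration, matched DMSO / Incubation: 20 min compound pretreatment at room temperature / Measured by: kinetic FluxOR fluorescence, 10 s baseline plus 110 s post-stimulus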
KCNK3 block = human KCNK3 channel inhibition, primary screen | O14649 | CHO-KCNK3 thallium flux, FluxOR fluorescence; active compounds read low | B-score at 10 µM | actives 0.84% (n = 340,000);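 active = B-score under library mean minus 4 SD, starting fluorescence ratio at most library mean plus 5 SD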;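 note: more negative B-score means stronger inhibition of thallium flux through KCNK3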
KCNQ1 inh = human KCNQ1 channel inhibition; P51787; CHO-K1 KCNQ1, FluxOR thallium flux fluorescence; active compounds read high; B-score at 10 µM; actives 1.3% (n = 310,000); AID 2642;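 active = compounds whose thallium flux B-score, printed positive for inhibition, exceeds three library SD while starting fluorescence stays within three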;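 note: channel opened by potassium depolarization with thallium stimulus after 20 min compound exposure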
hERG protect = compounds protecting human hERG from proarrhythmic drug block | CHO-hERG, FluxOR thallium flux, dofetilide IC70 present | Q12809 | activation (rescue from dofetilide block), less the hit threshold, % at 10 µM | actives 0.51% (n = 310,000);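 active = activation above the mean of controls blocked by dofetilide plus 5 SD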;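 note: thallium influx through hERG after potassium depolarization seen as dye fluorescence rise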
KCNK9 inh = blocks the human KCNK9 two-pore domain potassium channel. B-score at 10 µM. actives 1.2% (n = 310,000). HEK293 KCNK9, FluxOR thallium flux fluorescence; active compounds read low;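 active = ratio B-score over 3 SD below the library mean, with starting fluorescence within 5 SD of its mean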;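 note: negative B-score means less thallium flux so channel inhibition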
Target sequence (Q9NPC2 whole entry, looked up, the tested form may be a part): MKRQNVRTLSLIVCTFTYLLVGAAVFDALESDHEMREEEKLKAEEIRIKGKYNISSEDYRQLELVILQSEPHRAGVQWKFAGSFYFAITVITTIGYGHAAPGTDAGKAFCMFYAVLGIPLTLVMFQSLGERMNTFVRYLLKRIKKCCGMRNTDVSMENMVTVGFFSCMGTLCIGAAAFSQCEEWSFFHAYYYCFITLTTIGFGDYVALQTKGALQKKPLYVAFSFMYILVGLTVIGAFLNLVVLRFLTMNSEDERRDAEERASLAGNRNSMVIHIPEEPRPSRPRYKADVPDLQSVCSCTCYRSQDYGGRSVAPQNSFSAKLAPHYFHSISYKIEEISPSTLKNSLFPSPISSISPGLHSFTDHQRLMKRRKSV
Starred values were filed as active, the others as inactive; i = inactive; . = no result shown. Hits are enriched below; roughly 3.1% of the tested compounds scored in any of these assays.

SMILES	KCNQ1 act	KCNK3 block	KCNQ1 inh	hERG protect	KCNK9 inh
CCN(CC)S(=O)(=O)c1cccc(-c2nnc(SCCCC(=O)c3ccc(F)cc3)o2)c1	i	i	i	-11.9	i
O=C(CN(Cc1ccccc1)C(=O)c1ccco1)NCc1ccc(F)cc1	i	i	i	-5.8	i
Cc1cccc(NC(=O)c2cccc(NC(=O)Cc3cccs3)c2)c1	i	i	i	-8.8	-6.9*
COc1ccc(NC(=O)CN2C(=O)S/C(=C/c3cccn3-c3ccc(C(=O)O)cc3)C2=O)cc1	i	i	i	15.7*	i
CCc1cc(C(=O)Nc2nc(-c3ccccn3)cs2)sc1C	.	-9.25*	.	.	.
CCN(CC(=O)Nc1c(F)cccc1F)C(=O)/C=C/c1ccc2c(c1)OCO2	i	i	i	-8.2	i
O=C(/C(C=Nc1cc2c(oc1=O)CCCC2=O)=C(\O)c1ccccc1)c1ccccc1	i	i	i	-2.1	i
N#CC1=C(N)Oc2cc(O)c(Cl)cc2C1c1ccccc1F (stereo unspecified)	i	i	14*	-46.0	i
CC1CC(C)C[N+](=C2C=C(N3CCCC3)CC(C)(C)C2)C1 (stereo unspecified)	i	i	8*	-17.1	i
O=C(NCCc1ccc(F)cc1)NC12CC3CC(CC(C3)C1)C2	i	i	i	-9.3	i
Cc1[nH]c(-c2ccccn2)nc(=S)c1Cl	41*	i	i	51.7*	i
CCOC(=O)c1sc2ncnc(NCC(c3cccs3)N(C)C)c2c1C (stereo unspecified)	55*	i	i	20.3*	i
CC(Cc1ccccc1)NC(=O)CC(c1ccccc1)c1ccccc1O (stereo unspecified)	i	i	i	-3.8	i
Cc1noc(C)c1S(=O)(=O)N(C)C[C@H]1Oc2ccc(NS(=O)(=O)c3ccccc3)cc2C(=O)N([C@H](C)CO)C[C@@H]1C	.	i	.	.	.
Cc1ccc(NC(=O)Cc2ccc(Cl)cc2)cc1S(=O)(=O)N1CCCCCC1	.	-9.05*	.	.	.
O=C(CCc1ccccc1Cl)Nc1ccc(S(=O)(=O)N2CCOCC2)cc1	i	i	i	7.0*	i
O=C(CSc1nc2ccc(Nc3nc(N4CCCC4)nc(N4CCCC4)n3)cc2s1)NCc1ccco1	i	i	8*	-15.2	i
CCCNC(=O)c1nnsc1S(=O)(=O)c1ccc(Cl)cc1	.	-9.13*	.	.	.
Nc1nc2n(n1)C(=O)CC(c1ccc(Cl)cc1)N2 (stereo unspecified)	i	i	i	5.0*	i
O=C1c2ccccc2NC(c2cccc([N+](=O)[O-])c2)N1CCc1ccccc1 (stereo unspecified)	i	i	i	-8.8	-6.58*
C/C(=N\NC(=O)c1ccc(Cn2cc(Br)cn2)o1)c1ccc(NC(=O)c2ccoc2C)cc1	i	i	10*	-7.3	i
O=C(CSCC(=O)N1CCCCC1)Nc1nc(-c2ccccc2)c(-c2ccccc2)s1	.	-10.9*	.	.	.
Cc1ccc(N=Cc2c(O)n(-c3cc(Cl)ccc3N3CCOCC3)c(=O)c3ccccc23)cc1C	i	i	10*	-8.8	i
O=[N+]([O-])c1ccc(N2CCN(c3cccc(Cl)c3)CC2)nc1	i	i	i	-2.7	-6.6*
COc1ccc(S(=O)(=O)NC2(C(F)(F)F)N=C(c3ccccc3)NC2=O)cc1 (stereo unspecified)	i	i	i	-5.4	-7.94*
SMILES	KCNQ1 act	KCNK3 block	KCNQ1 inh	hERG protect	KCNK9 inh
N#Cc1ccccc1OCC(=O)OCC(=O)N1CCN(C(=O)c2ccco2)CC1	i	i	i	-16.6	i
Cc1cc(Br)ccc1NC(=S)Nc1cccc([N+](=O)[O-])c1	i	i	10*	-18.3	i
Cc1ccc(SCc2nn(C)c(Cl)c2C=O)cc1	i	i	i	-6.8	i
C=CCNC(=O)N1CCc2[nH]c3ccc(F)cc3c2C1	i	i	i	-4.4	i
Fc1cccc(C2NN=C(c3ccccc3)S2)c1 (stereo unspecified)	i	i	i	10.5*	i
COc1ccc(S(=O)(=O)Nc2ccc(C)c(S(=O)(=O)N3CCOCC3)c2)cc1[N+](=O)[O-]	.	i	.	.	.
Cc1cc(C)c(C)c(S(=O)(=O)N2CCN(c3ncnc4ccccc34)CC2)c1C	.	-10.1*	.	.	.
COc1ccc(NC(=O)CN(C)C(=O)Cn2c(=O)oc3ccccc32)cc1	i	i	i	-17.3	i
C=CCn1c(=O)c(C(=O)NCc2ccc(Cl)cc2)c(O)c2ccccc21	i	i	7*	-9.3	i
CCCc1ccc(/C=C2\C(=O)c3ccccc3C(O)=C2C(=O)OCC)cc1	8*	.	i	-8.9	i
CCn1c(SCC(=O)OC)nc2sc3c(c2c1=O)CCC3	i	i	i	-2.7	i
Cc1cc(C)cc(NC(=O)CN2C(=O)C3CC=CCC3C2=O)c1 (stereo unspecified)	.	i	.	.	.
CN1Cc2sc(NC(=S)NC(=O)c3ccccc3)c(C#N)c2CC1(C)C	i	i	8*	-14.6	i
CC12c3ccccc3C(c3ccccc31)C1C(=O)N(c3ccncc3)C(=O)C12 (stereo unspecified)	i	i	i	-6.7	i
CCOC(=O)/C(=N/Nc1ccc(Br)cc1)N1CC(C)OC(C)C1 (stereo unspecified)	.	-8.72*	.	.	.
CN(C(=O)CCNC(=O)Cn1cnc2ccccc2c1=O)c1ccc(Br)cc1	i	i	i	-3.1	i
Nc1cc(C(=O)OCC(=O)Nc2cccc(S(=O)(=O)N3CCOCC3)c2)ccc1Cl	.	i	.	.	.
CCc1cccc(NC(=O)C2CCN(c3ncnc4sc(C)c(C)c34)CC2)c1	.	-10.8*	.	.	.
O=C(Cn1c(C(F)(F)F)nc2ccccc21)Nc1ccccc1N1CCOCC1	i	i	i	-3.5	i
Cc1ccc(C(=O)Nc2cccc(C(=O)N/N=C/c3ccc(F)cc3)c2)cc1	i	i	i	-10.8	i
O=C(CCl)NC1CCCc2ccccc21 (stereo unspecified)	i	i	i	0.4	i
CCCCCCNc1nc(NCc2ccco2)nc(OCC)n1	i	i	i	-7.0	-6.89*
CCCCCCCC(=O)C(C)C(=O)N(C)[C@H](Cc1ccc(OC)cc1)C(=O)N(C)[C@H](C(N)=O)C(C)C (stereo partly specified)	.	i	.	.	.
O=[N+]([O-])c1cc(C(F)(F)F)ccc1NCCNC(=S)Nc1ccc(Cl)cc1	i	i	6*	-4.5	i
O=c1cc(-c2c(F)c(F)c(F)c(F)c2F)oc2ccccc12	24*	i	i	18.9*	i
Cc1cn(C2OC(COC(=O)c3ccccc3)C(O)C2O)c(=O)[nH]c1=O (stereo unspecified)	i	i	i	-13.8	i
c1ccc(OCc2noc(CN3CC[C@@H]4CCCC[C@H]4C3)n2)cc1	i	i	i	-10.2	i
